Screening results: PubChem, The Scripps Research Institute Molecular Screening Center
This is a sample that favours compounds with a hit; in the whole collection about 1.8% have one here.
MC4R ag barr: human MC4R agonism via beta-arrestin; P32245; U2OS MC4R beta-arrestin complementation, luminescence; percent of melanotan II response, DMSO zero; activation, % at 8.9 µM; 0.98% of 360,000 active;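 active = activation above a per-plate cutoff, the mean activation of sample wells on that plate plus 3 SD, cut at about 8% in these data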
Target sequence (P32245 whole entry, looked up): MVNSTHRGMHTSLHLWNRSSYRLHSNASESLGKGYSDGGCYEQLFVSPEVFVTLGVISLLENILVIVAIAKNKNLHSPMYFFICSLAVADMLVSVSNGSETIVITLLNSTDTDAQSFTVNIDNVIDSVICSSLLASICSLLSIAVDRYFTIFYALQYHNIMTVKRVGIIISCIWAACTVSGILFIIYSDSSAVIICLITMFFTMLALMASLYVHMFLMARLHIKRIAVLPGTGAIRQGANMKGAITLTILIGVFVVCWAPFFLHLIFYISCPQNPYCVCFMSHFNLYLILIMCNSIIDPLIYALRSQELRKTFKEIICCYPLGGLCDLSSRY
TLR9-MyD88 block: inhibitors of human TLR9-MyD88 binding; inhibition, % at 4.98 µM; Q9NR96+Q99836; 0.21% of 340,000 active; CHO BLA complementation TLR9-MyD88, CCF4 FRET ratio; AID 504734;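 active = inhibition above the mean over all tested compounds plus 3 SD, cut at about 21% in these data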;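 note: 0% = DMSO only wells and 100% = clavulanate BLA inhibitor control wells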
NOD2-RIPK2 inh: NOD2-RIPK2 protein interaction inhibition; CHO BLA complementation NOD2-RIPK2, CCF4 ratio; 0.38% of 360,000 active; inhibition, % at 4.98 µM; in the data active = inhibition above about 21%;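 note: 0% = vehicle only and 100% = reference blocker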
TLR4 MyD88 comp: TLR4-MyD88 interaction inhibition in cells; HeLa CL3-4 TLR4/MyD88 BLA complementation, FRET ratio; 0.18% of 200,000 active; inhibition, % at 8.4 µM; in the data active = inhibition above about 25%;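 note: 0% = vehicle and 100% = reference inhibitor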
MC4R antag cAMP: human MC4R antagonism in cAMP assay; MC4R-expressing cells, MTII-stimulated cAMP, LANCE TR-FRET; inhibition, % at 6.5 µM; 0.48% of 360,000 active;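 active = inhibition above its plate's cutoff, the mean of tested wells on that plate plus 3 SD, cut at about 29% in these data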;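 note: 0% = Melanotan II alone and 100% = Melanotan II plus saturating MCL0020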
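Material: human MC4R-expressing U2OS cells. Probe or stimulus: Melanotan II challenge. Dosing: 6.5 µM single dose. Times: 30-min compound, 1-h challenge, 1-h detection, room temperature. Technique: TR-FRET with Eu-cAMP and labeled anti-cAMP, 671 nm. Replication: singlicate.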
NOD2-RIPK2 conf: confirmation of human NOD2-RIPK2 interaction inhibitors; AID 624370; CHO cells, NOD2-RIPK2 BLA complementation, CCF4 FRET; 70% of 1,200 active; inhibition, % at 4.98 µM; shares compounds with NOD2-RIPK2 inh;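 active = mean inhibition across replicates above a set limit taken from the earlier primary screen, cut at about 21% in these data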;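 note: 0% = DMSO-only wells and the high end = clavulanate BLA-blocked wells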
NOD2 BLA counter: counter-screen for NOD2-RIPK2 interaction inhibitors: BLA reporter. 57% of 1,200 active. shares compounds with NOD2-RIPK2 inh. inhibition, % at 4.98 µM. CHO BLA reporter, CCF4 FRET ratio, counterscreen;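 active = mean inhibition above the low-control mean inhibition plus three low-control SD, cut at about 11% in these data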;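 note: 0% = DMSO only wells and 100% = clavulanate high control wells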
Numbers without * were called inactive; · = no result given.

SMILES | MC4R ag barr | TLR9-MyD88 block | NOD2-RIPK2 inh | TLR4 MyD88 comp | MC4R antag cAMP | NOD2-RIPK2 conf | NOD2 BLA counter
CCCc1cc(=O)c2ccc(OC/C(C)=N/O)cc2o1 | 0 | -4 | -6 | · | -4 | · | ·
CN1CCN(C2CC(=O)N(c3ccc4c(c3)OCCO4)C2=O)CC1 (centres undefined) | -1 | -6 | 24* | -4 | 4 | -1 | -2
CC1OC(c2ccccc2)OC2COC(c3ccccc3)OC12 (centres undefined) | 1 | -1 | -10 | · | 13 | · | ·
Cc1ccc(-c2csc3nc(C)n(-n4c(C)ccc4C)c(=O)c23)o1 | 1 | -9 | 49* | 8 | 25 | 0 | -1
C(=C\c1ccco1)/C1=NN(c2ccccc2)C(c2ccco2)C1 (centres undefined) | -1 | -23 | 22* | 15 | 2 | 32* | 60*
O=C(Cn1sc2ccccc2c1=O)Nc1ccc(Cl)cc1 | -2 | 5 | 21* | · | 3 | 42* | 7
O=C(NCc1ccccc1)N1CCN(c2ccc(F)cc2)CC1 | -1 | 3 | 5 | -2 | 13 | · | ·
COc1ccccc1N1C(=O)C2C(C(=O)c3ccccc3)=NN(c3ccc(C)cc3)C2C1=O (centres undefined) | 0 | · | 27* | · | -24 | 67* | 67*
CN(C)c1ccc(/C=C(\C#N)C(=O)NCc2ccco2)cc1 | · | · | · | 2 | · | · | ·
N#Cc1cc(Oc2cccc3cccnc23)c(-n2nnc3ccccc32)cc1C#N | -3 | 19 | 70* | 3 | 16 | -11 | -3
COc1ccccc1/C=C(/NC(=O)c1ccc(Cl)cc1Cl)C(=O)O | -1 | 7 | 32* | -7 | 23 | 7 | 1
O=C1CC(N(CCc2ccccc2)C(=S)Nc2cc(Cl)ccc2Cl)C(=O)N1c1c(Cl)cccc1Cl (centres undefined) | -1 | 2 | -8 | -1 | 15 | · | ·
C=CCOc1ccc(C(=O)/C=C2/C(=O)Nc3ccccc32)cc1 | 0 | 8 | 25* | · | -7 | -1 | -2
Cc1noc(C)c1CN1C(=O)c2ccc([N+](=O)[O-])cc2C1=O | -1 | 7 | -8 | · | 4 | · | ·
Cn1c2ccccc2c2cc(/C=N/NC(=O)c3ccc(O)cc3O)ccc21 | -2 | -4 | 0 | · | 10 | · | ·
CC(=O)N1CCOc2ccc(S(=O)(=O)N3CCC(C(=O)NCc4ccccc4)CC3)cc21 | -3 | -10 | 6 | · | 21 | · | ·
N#CC1(NC(=O)CN2C(=O)c3ccccc3C2=O)CCCCC1 | -2 | 0 | -6 | · | 1 | · | ·
Cc1c(O)ccc2cc(S(=O)(=O)c3ccccc3)c(=O)oc12 | 0 | -1 | 34* | · | 7 | 33* | 58*
CC1CC(C)CN(C(=O)CCNC(=O)c2ccccc2Cl)C1 (centres undefined) | -3 | 4 | -2 | · | 3 | · | ·
O=c1[nH]c2cc3c(cc2cc1CN(CCc1ccccc1)Cc1nnnn1CC1CCCO1)OCO3 (centres undefined) | -3 | 5 | 10 | -9 | 10 | · | ·
COc1ccc(-c2c(C)n([O-])c3c([n+]2=O)CCCC3)cc1OC | · | · | · | 6 | · | · | ·
C=CCOc1ccccc1C(=O)/C=C1/C(=O)Nc2ccccc21 | -1 | 17 | 65* | · | -6 | 55* | 0
Cc1ccc(NC(=O)c2nc[nH]c2C(=O)NC2CCN(C(=O)OC(C)(C)C)CC2)cc1 | 0 | -1 | -2 | · | 7 | · | ·
CC(=O)c1ccc(OCC(=O)NC2CCCN(Cc3ccccc3F)C2)cc1 (centres undefined) | 0 | 1 | -1 | · | -1 | · | ·
O=C1C(Cl)=C(NC(=O)c2ccccc2)C(=O)C(Cl)=C1NC(=O)c1ccccc1 | -3 | 7 | 54* | · | -29 | 68* | 37*
SMILES | MC4R ag barr | TLR9-MyD88 block | NOD2-RIPK2 inh | TLR4 MyD88 comp | MC4R antag cAMP | NOD2-RIPK2 conf | NOD2 BLA counter
CCc1ccc2nc(N(CCCN(C)C)C(=O)c3ccc(S(=O)(=O)N4CCc5ccccc5C4)cc3)sc2c1 | 20* | 15 | 22* | · | -8 | 23* | 5
COc1ccccc1CNC(=O)c1ccc(NC2=NC3CS(=O)(=O)CC3S2)cc1 (centres undefined) | -3 | -9 | -4 | · | 3 | · | ·
O=C(NCCc1cccnc1)C1CCC(=O)N(CCc2cccc(F)c2)C1 (centres undefined) | 2 | 4 | -14 | · | 3 | · | ·
Cc1cc(N(CC(=O)NC(C)C)S(C)(=O)=O)ccc1Br | 4 | -13 | 24* | 2 | -5 | -7 | -3
O=C(NCc1ccc(Cl)cc1)c1cccc2c1C(=O)N(CC1CCCO1)C2 (centres undefined) | 0 | -6 | 39* | · | 1 | 3 | -1
N#C/C(C(=O)Nc1ccc(Cl)cc1)=C(/S)Nc1ccccc1 | -3 | 7 | 26* | · | 11 | 24* | 2
COC(=O)c1c(NC(=O)/C=C/C(=O)O)sc(C)c1-c1ccc(C)cc1 | -2 | 3 | -13 | -3 | 6 | · | ·
O=C(NCc1ccccc1Cl)C1CCCN(S(=O)(=O)c2cccc3nonc23)C1 (centres undefined) | 0 | -4 | -13 | · | 4 | · | ·
COc1ccc2oc(=O)c(-c3nnc(NCc4ccco4)s3)cc2c1 | 1 | 20 | 21* | 12 | -20 | 49* | 49*
Cc1ccc(-c2noc(CCC(=O)NCCCN3CCN(c4cccc(Cl)c4)CC3)n2)cc1 | 3 | -5 | 29* | -4 | 2 | 15 | -1
COc1ccc(C(=O)NCCNc2nc3c(C)cccc3cc2C#N)cc1 | -2 | -13 | -1 | · | 7 | · | ·
O=C(Nc1ccc2c(c1)OCCO2)C(C1CC1)n1c(=O)c(-c2cc3ccccc3[nH]2)nc2ccccc21 (centres undefined) | · | · | 45* | · | · | 38* | 61*
O=C(/C=C/c1cccc(Br)c1)N1CCN(c2cccc(C(F)(F)F)c2)CC1 | -1 | 0 | 5 | -7 | 10 | · | ·
Cc1ccc(S(=O)(=O)c2cc3ccccc3oc2=O)cc1 | 0 | -4 | 3 | 6 | 13 | · | ·
CCCCNC(=O)C(C)N(CCN(C)C)C(=O)CCCN1C(=O)NC(c2ccc([N+](=O)[O-])cc2)C(C(=O)OCc2ccccc2)=C1C (centres undefined) | -1 | 0 | 22* | · | 9 | 2 | -13
COc1cc(OC)cc(C(=O)NCC(=O)OCC(=O)NCc2ccco2)c1 | -1 | -7 | -3 | · | 8 | · | ·
COc1ccc(C2NN=C(c3c[nH]c4ccccc34)C2O)cc1 (centres undefined) | 1 | 9 | -13 | · | 18 | · | ·
COc1ccccc1N(C)S(=O)(=O)c1ccc(C(=O)OCC(N)=O)cc1 | 2 | 7 | 50* | -3 | 16 | 1 | -4
Cc1cccc(C)c1NC(=O)C(c1ccc(C#N)cc1)n1c(=O)c(-c2cc3ccccc3[nH]2)nc2ccccc21 (centres undefined) | · | · | 58* | · | · | 55* | 74*
